Bioassay records as filed in PubChem.
EBI2 antag – antagonists of human EBI2 receptor; 360,000 compounds, 0.81% hits; EBI2 beta-arrestin recruitment, luminescence, 7a,25-OHC stimulated; inhibition, % at 5 µM; in the data active means inhibition above about 38%;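 further: enzyme fragment complementation signal reports receptor beta-arrestin coupling in cells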
Target sequence (P32249 whole entry, looked up, the tested form may be a part): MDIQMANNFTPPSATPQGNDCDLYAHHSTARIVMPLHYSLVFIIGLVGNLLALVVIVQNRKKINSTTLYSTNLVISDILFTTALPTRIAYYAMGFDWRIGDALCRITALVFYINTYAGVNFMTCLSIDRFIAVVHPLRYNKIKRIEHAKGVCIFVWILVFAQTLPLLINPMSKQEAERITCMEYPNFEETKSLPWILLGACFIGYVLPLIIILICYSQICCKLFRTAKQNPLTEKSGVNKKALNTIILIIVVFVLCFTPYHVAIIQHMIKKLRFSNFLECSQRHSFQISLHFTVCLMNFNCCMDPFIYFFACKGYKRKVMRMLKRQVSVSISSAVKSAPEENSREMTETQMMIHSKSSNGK
SENP1 inh – inhibitors of human SENP1 SUMO protease catalytic domain; inhibition, % at 10 µM; Q9P0U3; AID 624204; 360,000 compounds, 0.21% hits; recombinant SENP1 catalytic domain, CyPet-SUMO1-YPet FRET cleavage;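 active means inhibition at least 30% at 10 µM, raw YFP signal under a set limit, fluorescence ratio 0.5 to 1.5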
Target sequence (Q9P0U3 419-644 limits assumed): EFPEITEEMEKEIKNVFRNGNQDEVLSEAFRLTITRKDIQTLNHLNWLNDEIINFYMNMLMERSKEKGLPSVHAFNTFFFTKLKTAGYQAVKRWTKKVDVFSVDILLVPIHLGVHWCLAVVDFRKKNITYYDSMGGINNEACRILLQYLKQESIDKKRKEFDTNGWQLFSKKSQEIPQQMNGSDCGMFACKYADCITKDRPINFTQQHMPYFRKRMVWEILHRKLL
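Assay system: hSENP1 catalytic domain, recombinant. Amount: SENP1 enzyme, 20 pM final. Schedule: 50 min reaction, RT, dark. Technique: FRET, CFP and YFP emission. Control set: no-enzyme wells low, DMSO-plus-enzyme wells high control.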
MPTP inh – blocks calcium-induced mitochondrial swelling. isolated mouse mitochondria, Ca2+ swelling absorbance, 30 min. inhibition, % at 10 µM. 360,000 compounds, 1.4% hits. AID 602449;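 active means inhibition of 50% or more, scaled per plate between neutral and stimulator controls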
GRIN3A LBD mod – NR3A (human) ligand-binding domain modulation; NR3A LBD differential scanning fluorimetry, Tm shift; 0% = protein alone, 100% = glycine-bound protein; AID 1259313; 340,000 compounds, 2.5% hits; Tm shift relative to glycine control, % at 25 µM;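 active means melting temperature shift of at least 10% of the positive control shift, at one fixed dose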
MPTP counter – mitochondrial membrane potential, counter-screen; shares compounds with MPTP inh; 5,000 compounds, 78% hits; AID 624504; inhibition, % at 10 µM; isolated mitochondria, Rhodamine 123 fluorescence; in the data active means inhibition above about 22%
MPTP swell DR – MPTP inhibition, dose response swelling confirmation. shares compounds with MPTP inh. isolated mitochondria swelling, absorbance. IC50, µM. 780 compounds, 58% hits. AID 651561; in the data active means IC50 below about 20 µM
MPTP counter DR – active in counter-screen for permeability transition pore inhibitors | shares compounds with MPTP inh | isolated mitochondria counterscreen, fluorescence read-out | IC50, µM | 780 compounds, 49% hits | AID 651564; in the data active means IC50 below about 80 µM
Hits are given with their value; i = inactive; nt = not tested or not shown. In the library only some 4.4% were active in any assay of this set; here they are far more common.

SMILES | EBI2 antag | SENP1 inh | MPTP inh | GRIN3A LBD mod | MPTP counter | others
CCSC1=NSC2=NC(=O)/C(=C\c3coc4ccccc4c3=O)C(=N)N12 | i | i | 101.0 | 10.9 | 74.1
CCC1CCCCN1CCCNC(=O)CS(=O)(=O)Cc1nc(-c2cccc(OC)c2)oc1C (centres undefined) | i | i | i | i | nt
NS(=O)(=O)c1ccc(N2N=C(c3ccccc3)CC2c2ccc(F)cc2)cc1 (centres undefined) | i | i | i | i | nt
Cc1ccc(N=CC2=C(O)CC(c3ccc(Cl)cc3)CC2=O)cc1 (centres undefined) | i | i | i | i | nt
CCCCCC(=O)NC(=S)Nc1ccc(Cl)cn1 | i | i | i | i | nt
Cc1cc(C)cc(NC(=O)C(Sc2ncnc3ccccc23)c2ccccc2)c1 (centres undefined) | i | i | i | i | nt
COc1ccc(C2c3ccc(O)cc3Oc3ncn4nc(-c5ccccn5)nc4c32)cc1OC (centres undefined) | i | i | i | i | nt
Cc1cccc(C(=O)Oc2ccccc2/C=N/Nc2ccc([N+](=O)[O-])cc2)c1 | i | i | 67.0 | 14.3 | 77.5
Cc1cccc(-n2nc(CC#N)c(C#N)c2N)c1 | i | i | i | i | nt
COc1ccc(S(=O)(=O)N2CCN(C(=O)CCOc3ccccc3)CC2)cc1OC | i | i | i | i | nt
Cc1sc2ncnc(NC3CCN(Cc4ccccc4)CC3)c2c1C | i | i | 91 | i | 71
O=C(Nc1ccc([N+](=O)[O-])cc1)Nc1ccc(OC(F)F)c(Cl)c1 | i | i | 98 | 15 | 47
O=C(NCCN1CCCCC1)Nc1ccc(F)cc1F | i | i | i | i | nt
Cn1c2ccccc2c(=O)c2cc(C#CC3=CCCCC3)ccc21 | i | i | i | i | nt
CC(Sc1nnc(Cc2ccccc2)o1)C(=O)Nc1ccccc1[N+](=O)[O-] (centres undefined) | i | i | i | i | nt
Cc1ccc(N(C)C(=O)N2CCN(S(=O)(=O)c3ccc(C)cc3)CC2)cc1 | i | i | i | i | nt
CC(C)c1ccc(-c2cc(C(=O)N3N=C(C(F)F)CC3(O)C(F)F)c3ccccc3n2)cc1 (centres undefined) | i | i | 76.7 | 34.7 | 96.7
CCCC(=O)Oc1ccc(-c2nccc(C(OC)OC)n2)cc1 | i | i | i | i | nt
CC1CCN(S(=O)(=O)c2ccc(C(=O)Nc3ccccc3-c3nc4ccccc4[nH]3)cc2)CC1 | i | i | 94.5 | 30.7 | 64.3
COc1ccc(CN(C)Cc2nc(Cc3cccc(F)c3)no2)c2cccnc12 | i | i | 73 | i | 83
O=C(Nc1nc(COc2ccccc2)cs1)C1CCC1 | i | i | i | i | nt
CCn1cc(/C=C(\NC(=O)c2ccccc2F)C(=O)N2CCCC2)c2ccccc21 | i | i | i | i | nt
Cc1ccc(CCNC(=O)C2CC(c3ccccc3C(F)(F)F)=NO2)cc1 (centres undefined) | i | i | i | i | nt
CC(=O)c1c(C)[nH]c(C(=O)OCC(=O)Nc2ccc(C)cc2[N+](=O)[O-])c1C | i | i | 99.9 | i | 90.3
CCC1CCCCN1CCCNC(=O)C1CCN(Cc2nc(-c3ccc(Cl)cc3)oc2C)CC1 (centres undefined) | i | i | 61.2 | i | i
SMILES | EBI2 antag | SENP1 inh | MPTP inh | GRIN3A LBD mod | MPTP counter | others
Cc1oc(-c2ccc(Cl)cc2)nc1CS(=O)CC(=O)NCCCN1CCN(Cc2ccccc2)CC1 (centres undefined) | i | i | 63.0 | i | 53.4
CCCCn1cnc2c(c(-c3ccccc3)c(-c3ccccc3)n2Cc2ccco2)c1=N | i | i | i | i | nt
CN(C)CC(O)c1ccc(C=Cc2ccc(Cl)cc2)cc1 (centres undefined) | i | i | 96.8 | i | i | MPTP swell DR=17.2;MPTP counter DR=i
O=C(CSc1ccc(C(F)(F)F)cc1[N+](=O)[O-])Nc1ccc2ccccc2c1 | i | i | 74.5 | 34.5 | i | MPTP swell DR=i;MPTP counter DR=i
Nc1ncc(Br)cc1S(=O)(=O)NCCC(=O)NC1CCCCC1 | i | i | i | i | nt
CC(C)(C)NS(=O)(=O)c1ccc(NC(=O)C(Sc2ccccc2)c2ccccc2)cc1 (centres undefined) | i | i | 65 | 23 | 73
O=C(NCc1ccco1)c1ccccc1NS(=O)(=O)c1ccc(Cl)s1 | i | i | 90 | i | 79
CCOc1cc(NC(=S)Nc2ccc(Cl)cc2)c(OCC)cc1NC(C)=O | i | i | 73 | i | 100
CCC(C(=O)NCc1ccccc1)n1c(C2CCN(C(C)=O)CC2)nc2ccccc21 (centres undefined) | i | i | i | nt | nt
COc1cc(CNCCCN2CCOCC2)cc(Br)c1OCc1ccc(Cl)cc1 | i | i | 74 | i | i
O=C(CNCc1ccccc1)NC1C2CC3CC(C2)CC1C3 (centres undefined) | i | i | i | i | nt
Cc1ccc(OCCCN(C)C)c(Br)c1 | i | i | i | i | nt
COc1cccc(N2CCN(C(=O)c3oc4ccccc4c3NC(=O)Cc3ccc(OC)c(OC)c3)CC2)c1 | i | i | i | i | nt
Cc1ccc(NC(=O)CCC(=O)N/N=C/c2cccnc2)cc1 | i | i | i | i | nt
CCc1nc2c(cnn2-c2ccc(F)cc2)c(=O)n1-c1ccc(N2CCC(C)CC2)cc1 | i | i | 76.0 | i | i | MPTP swell DR=7.31;MPTP counter DR=20.8
COc1ccc(Cl)cc1NC(=O)c1ccccc1C | i | i | i | i | nt
CC(C)[C@H](NC(=O)c1ccc(Cl)c([N+](=O)[O-])c1)C(=O)NCc1ccc(Cl)cc1Cl | i | i | 85.7 | i | 93.3
CCOC(=O)c1c(C(F)(F)C(F)(F)C(F)(F)C(F)(F)F)n[nH]c1C | i | i | 73 | i | 78
Cc1nccc(-c2cc(-c3ccc(Cl)cc3Cl)no2)n1 | i | i | i | i | nt
Oc1c(C=C2N=c3ccccc3=N2)sc(=S)n1C1CCCCC1 | i | i | 77.1 | i | i | MPTP swell DR=i;MPTP counter DR=i
O=C1c2ccccc2-c2cccc(NS(=O)(=O)c3ccc(C(F)(F)F)cc3)c21 | i | i | 64 | i | 38
N#CC(c1nc2ccccc2nc1OCCO)S(=O)(=O)c1ccccc1 (centres undefined) | i | i | i | i | nt
CCCCCCCCCS(=O)(=O)N/N=C/c1cccc([N+](=O)[O-])c1 | i | i | 64.5 | 18.1 | 60.7
CC(=O)NN1C(=O)/C(=C\c2ccc(C)cc2)SC1=S | i | i | i | i | nt
CCn1c(COc2ccc3c(c2)OCO3)nnc1SCC(=O)c1ccc(Cl)cc1 | i | i | 57.8 | i | 79.3
NNC(=S)NC1CC2CC1C1C=CCC21 (centres undefined) | i | i | i | i | nt
CC(C)S(=O)(=O)c1csc(NC(=O)Nc2cc(Cl)ccc2Cl)c1Cl | i | i | 86 | i | 76
CC1CCC(NC(=O)CN2C(=O)c3cccnc3Oc3ccc(Cl)cc32)CC1 (centres undefined) | i | i | i | i | nt
COc1ccc(O)c(/C=N/NC(=S)Nc2cccc(S(=O)(=O)N(C)C)c2)c1 | i | i | 50.9 | i | 83.5
CCOc1ccccc1NC(=O)Nc1ccc(Cl)cc1 | i | i | 90 | i | 90
